Screening results (PubChem)
GalR3 antagonist: human GalR3 antagonism; O60755; HEK293 GalR3-CNG cAMP membrane potential fluorescence; galR3 body fused to GalR1 C-terminus; inhibition, % at 3 µM; hit rate 0.44% among 360,000; AID 651719;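 active = inhibition above the screen-wide average plus 3 SD, cut at about 13% in these data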;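 also: forskolin and galanin both at EC90 stimulate the cells; cAMP rise reported by CNG channel membrane potential dye signal; 0% = forskolin plus galanin with DMSO and 100% = forskolin alone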
OX1R antag-1: OX1R (human) antagonism. OX1R-expressing cells, FRET antagonist read-out. AID 485270. O43613. hit rate 1.8% among 330,000. inhibition, % at 6.6 µM; in the data active = inhibition mostly above about 38%, no sharp cut-off; inactive = mostly below about 40%;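 also: 0% = agonist challenge alone and 100% = reference antagonist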
Target sequence (O43613 whole entry, looked up): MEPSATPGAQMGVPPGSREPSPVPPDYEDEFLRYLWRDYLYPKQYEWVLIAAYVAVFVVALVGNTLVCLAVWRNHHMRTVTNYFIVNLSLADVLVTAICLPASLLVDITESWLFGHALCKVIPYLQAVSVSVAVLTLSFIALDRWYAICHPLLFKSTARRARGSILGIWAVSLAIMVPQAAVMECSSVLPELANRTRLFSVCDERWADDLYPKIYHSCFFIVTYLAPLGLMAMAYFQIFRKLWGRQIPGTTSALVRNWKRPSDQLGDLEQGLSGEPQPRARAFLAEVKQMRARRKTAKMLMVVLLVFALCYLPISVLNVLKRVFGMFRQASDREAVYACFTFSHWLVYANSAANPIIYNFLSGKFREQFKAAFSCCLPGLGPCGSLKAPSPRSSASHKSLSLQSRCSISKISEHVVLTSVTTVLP
OX1R antag-2: antagonists of human orexin 1 receptor. CHO/OX1R cells, Fluo-8 calcium fluorescence, orexin A. inhibition, % at 5 µM. hit rate 0.43% among 330,000. O43613. AID 434989;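 active = inhibition above its plate's threshold, mean inhibition of all tested compounds on the plate plus 3 SD, cut at about 37% in these data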;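 also: 0% = orexin A challenge wells and 100% = SB-334867-A antagonist wells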
TAAR1 antag: antagonists of human TAAR1 | inhibition, % at 3 µM | Q96RJ0 | CHO RD-HGA16 TAAR1, Fluo-8 calcium fluorescence, antagonist | AID 624466 | hit rate 1.5% among 360,000;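 active = inhibition above a per-plate cutoff, the mean inhibition of test compounds on that plate plus 3 SD, cut at about 49% in these data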;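 also: 0% = DMSO plus EC80 beta-PEA response and 100% = DMSO alone without agonist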
Target sequence (Q96RJ0 whole entry, looked up): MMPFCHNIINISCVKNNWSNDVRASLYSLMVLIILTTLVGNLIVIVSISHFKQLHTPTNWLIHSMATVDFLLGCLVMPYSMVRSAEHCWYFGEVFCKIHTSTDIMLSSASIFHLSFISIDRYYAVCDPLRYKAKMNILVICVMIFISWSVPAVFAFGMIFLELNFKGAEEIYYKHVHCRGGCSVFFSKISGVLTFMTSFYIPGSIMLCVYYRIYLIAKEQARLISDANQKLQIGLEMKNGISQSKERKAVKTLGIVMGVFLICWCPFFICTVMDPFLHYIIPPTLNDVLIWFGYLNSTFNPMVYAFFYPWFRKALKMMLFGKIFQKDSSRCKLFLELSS
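Test system – hTAAR1-expressing CHO RD-HGA16 cells, Gα16-coupled · Also added – β-PEA at EC80 concentration, post-compound challenge · Compound – 3 µM, single point · Incubation – dye loading 75 min at 37 °C, then 30 min room temperature · Measured by – Fluo-8 intracellular calcium dye fluorescence, real-time kinetic reads · Benchmarks – vehicle and agonist controls · Replicates – singlicate, one well per test compound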
TAAR1 agonist: human TAAR1 agonism; Q96RJ0; CHO RD-HGA16 TAAR1, Fluo-8 calcium fluorescence; vehicle wells 0%, saturating PEA agonist 100%; activation, % at 3 µM; hit rate 0.99% among 360,000; AID 624467;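 active = activation above the mean activation of all test compounds in the run plus 3 SD, cut at about 38% in these data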
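test system = CHO RD-HGA16 cells carrying human TAAR1 plus Gα16 | schedule = 17-24 h seeding, 75 min 37 °C dye, 30 min RT | compound dosing = 3 µM single concentration | control set = DMSO and PEA EC100 | replicates = n 1 | signal = Fluo-8 fluorescence, 5 s baseline then 140 s kinetic read | measure = percent activation vs PEA EC100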
CHO parental Ca: counter-screen for OX1R antagonists: effect in parental CHO cells | parental CHO-K1, ATP-induced calcium, Fluo-8 fluorescence | inhibition, % at 5.6 µM | hit rate 0.63% among 330,000 | AID 463079;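 active = inhibition above that plate's mean sample inhibition plus 3 SD, cut at about 26% in these data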;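 also: 0% = ATP-challenged DMSO wells and 100% = DMSO wells without ATP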
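Material: Parental CHO cells | Reagent: ATP | Compound dosing: Single nominal dose of 5.6 µM per compound | Detection: Intracellular calcium via Fluo-8 no-wash fluorescent dye | Read-out: % inhibition of ATP-induced calcium mobilization | Benchmarks: Low control ATP plus DMSO, high control DMSO only | Replicates: Singlicate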
Numbers without * were called inactive; x = no result shown. Only some compounds are listed: those with a hit (about 4.3% of all), similar ones and a draw of the others.

SMILES | GalR3 antagonist | OX1R antag-1 | OX1R antag-2 | TAAR1 antag | TAAR1 agonist | CHO parental Ca
O=C(Nc1ccccc1N1CCOCC1)C1(c2ccc(Cl)cc2)CCC1 | -7.1 | 13.9 | -29.2 | 2.2 | 41.1* | -36.3
Cc1cc(=O)oc2cc(O)cc(O)c12 | -0.7 | x | x | -16.1 | 2.4 | x
CCC(C)/C(C)=N/Nc1ccc(S(N)(=O)=O)cc1[N+](=O)[O-] (stereo not drawn) | 0.8 | 76.3* | -19.4 | -4.8 | -0.4 | 21.5
O=C(COc1ccc([N+](=O)[O-])cc1)Nc1ccc(S(=O)(=O)N2CCOCC2)cc1 | 11.0 | 6.2 | -0.3 | -7.5 | 47.1* | 2.6
C=C(C)COc1ccc2c(C)c(CCC(=O)N3C[C@H]4C[C@@H](C3)c3cccc(=O)n3C4)c(=O)oc2c1 | 2.4 | 14.7 | -25.9 | 10.8 | 1.4 | -19.2
CN(CC(=O)Nc1ccc(Cl)c(C(F)(F)F)c1)C(=O)C1CCCO1 (stereo not drawn) | -2.6 | 8.6 | 8.8 | 6.3 | 16.1 | -3.5
CC(=O)NC(c1ccc(F)c(F)c1)c1nc(-c2cnn(C)c2)cs1 (stereo not drawn) | -4.3 | x | x | -6.2 | -0.4 | x
COc1cccc(NC(=O)Nc2ccncc2)c1 | -4.8 | 4.9 | -5.7 | -8.7 | 16.7 | -1.0
Cc1ccc(OCC(=O)N2N=C(C(F)(F)F)CC2(O)C(C)(C)C)cc1C (stereo not drawn) | -5.9 | 28.9 | 29.7 | 17.0 | 6.2 | 80.0*
COc1ccc(CCC(=O)NCCS(=O)(=O)N2CCN(c3ccc(F)cc3)CC2)cc1 | -3.9 | 16.0 | -23.2 | 13.8 | 7.3 | 2.5
O=c1[nH]c2c(=O)[nH]cnc2nc1-c1ccccc1 | -3.7 | 40.0* | -0.3 | -3.9 | 3.4 | -6.0
Cc1cccc(OCC(=O)NNc2c3ccccc3nc3ccccc23)c1 | -5.8 | 40.8* | 14.9 | 60.5* | 16.1 | -8.2
CCOC(=O)Cc1csc(SCC(=O)Nc2oc(C)c3c(C)n[nH]c(=O)c23)n1 | 3.5 | 16.8 | -24.3 | 4.2 | 6.0 | -12.2
CCN(C(=O)COc1cc(=O)n(CC)c2ccccc12)c1cc(Cl)ccc1OC | -5.8 | 25.2 | -33.7 | 48.8* | 8.2 | -11.4
CCOC(=O)c1cc2cc3ccccc3cc2[nH]1 | -5.5 | 37.6* | -7.8 | -4.7 | 15.7 | 6.5
COCCCN1C(=O)c2ccc(C(=O)NCc3ccco3)cc2C1=O | 5.8 | 42.5* | -16.6 | -14.1 | 8.0 | -14.8
Nc1nonc1N/N=C\c1ccccc1 | -3.7 | 12.6 | -8.9 | -22.4 | 40.8* | 4.1
CC(C)[C@H](NC(=O)c1ccccc1)C(=O)OCC(=O)c1ccc2c(c1)NC(=O)CO2 | -3.2 | 7.6 | -23.4 | 0.0 | 6.1 | -11.0
Oc1ccccc1-c1nc(NCc2ccco2)c2ccccc2n1 | -6.7 | 39.6* | -20.1 | 9.1 | 3.6 | -17.2
NC(=O)c1cccc(Nc2nc(C(N)CCc3ccccc3)cs2)n1 (stereo not drawn) | -5.0 | x | x | 1.8 | 3.4 | x
CCN(CC)c1ccc2cc(C=O)c(=O)oc2c1 | -1.7 | 115.7* | 37.6 | 35.7 | 73.2* | 49.5*
CC(C)c1nnc(NC(=O)C2CCCN2C(=O)Nc2cccc(Cl)c2)s1 (stereo not drawn) | -8.5 | 29.6 | -23.4 | -2.1 | -2.1 | -3.5
Cc1cn(CC(=O)NCc2ccc3c(c2)OCO3)c(=O)[nH]c1=O | -4.6 | x | x | -13.8 | -0.2 | x
NC(=O)c1ccc(SCC(=O)OCC(=O)NC2CCCCCCC2)c([N+](=O)[O-])c1 | -2.7 | 29.9* | -16.8 | 32.0 | 4.3 | -17.2
O=C(O)c1ccccc1C(=O)c1ccc(N2CCCC2)c([N+](=O)[O-])c1 | -3.4 | 21.4 | -25.0 | 2.8 | 13.6 | -1.3
SMILES | GalR3 antagonist | OX1R antag-1 | OX1R antag-2 | TAAR1 antag | TAAR1 agonist | CHO parental Ca
O=[N+]([O-])c1c(NCCCO)cc(N2CCN(Cc3ccc4c(c3)OCO4)CC2)c2nonc12 | -7.9 | 33.2 | -24.5 | -10.1 | 3.6 | -13.4
CC(=O)Nc1cccc(C(=O)N/N=C/c2ccccc2F)c1 | -1.9 | 6.7 | -2.5 | 10.0 | 4.6 | 4.9
O=C(Nc1ccon1)c1cc(-c2ccccc2)nc2ccccc12 | -1.0 | 21.3 | -12.5 | 14.4 | 12.6 | -26.1
O=C(Nc1ccc(N=Nc2ccccc2)cc1)c1ccccc1Cl | -2.5 | 12.3 | -15.0 | 49.0* | -1.1 | -1.8
CC1=CC2=NC(=O)/C(=C/c3coc4ccc(Cl)cc4c3=O)C(=N)N2O1 | -6.1 | 6.7 | 23.1 | 27.1 | 43.2* | 38.7*
O=C(NNc1ccc([N+](=O)[O-])cc1[N+](=O)[O-])c1ccco1 | x | 86.5* | -19.9 | x | x | -6.8
c1ccc(Nc2nc(NCC3CCCO3)c3ccccc3n2)cc1 (stereo not drawn) | 1.8 | 23.8 | -28.4 | 2.8 | 51.6* | -6.0
CC(C)Cn1c(N)c(C(=O)COC(=O)c2ccc(O)cc2)c(=O)n(C)c1=O | -7.1 | 17.7 | -10.9 | 9.8 | 3.9 | 1.5
COc1cccc(C2CC(=O)C3=C(C2)Nc2ccccc2N(C(=O)CCC(=O)O)C3c2ccc(F)cc2)c1 (stereo not drawn) | -5.5 | 23.6 | -8.9 | -24.1 | 2.5 | 99.4*
Nc1ccc2c3c(cccc13)CC2 | -4.2 | 12.8 | 70.7* | 32.5 | 17.7 | 60.1*
Cc1cc(C(=O)N/N=C/c2ccc([N+](=O)[O-])s2)n[nH]1 | 0.2 | 53.3* | -10.9 | -22.9 | 3.1 | -3.8
COc1ccc(C(CNC(=O)CCC(=O)c2ccc(C)s2)N2CCOCC2)cc1 (stereo not drawn) | -6.9 | 3.4 | -22.2 | -7.7 | 7.1 | -23.7
Cc1ccccc1NC(=O)c1cc(-c2ccco2)nc2ccccc12 | -2.9 | x | x | 59.8* | 6.9 | x
COc1ccc(-c2csc(NC(=O)CS(=O)(=O)c3ccccc3)n2)c(OC)c1 | -5.8 | x | x | -8.5 | 3.5 | x
Cc1ccc(-n2nc3c(=O)n(CCCC(=O)NCCc4ccccc4C)nc(C)c3c2C)cc1 | -5.8 | 8.4 | -14.9 | -22.4 | 40.4* | -26.2
N#Cc1ccccc1NC(=O)COC(=O)c1c[nH]c2ccccc12 | -0.6 | x | x | -2.5 | 3.7 | x
CCN1C(=O)N[C@H]2C[C@H](C(=O)N3CCCC3)[C@H](C)[C@H](c3ccccc3)C[C@H]21 | -1.7 | x | x | -19.1 | 0.8 | x
Cc1ccc(S(=O)(=O)N2CC(CBr)=CCC2c2ccccc2)cc1 (stereo not drawn) | -6.8 | x | x | -20.6 | 1.2 | x
